Reference: article PMC9988221 (Journal of Clinical Psychopharmacology, 2023)
pIC50: −log10 of the molar value. Like-named read-outs stand apart in the source and are kept apart here.

How the values were obtained:
Safety and tolerability = type: in vivo, human; details: this study, healthy male participants
How it was run: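 Phase I open-label, single-sequence crossover in healthy men. No specific safety endpoints were set. Counts of participants with treatment-emergent AEs (drug-related, serious, special interest, other significant), including clinically relevant physical and neurological examination findings, were analysed in the treated set. End-of-trial visit was 11–16 days after the last test compound dose.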

CYP3A4 [1] = assay: Basic induction model; set-up: species or system human
Unbound plasma fraction = type: in vitro ADME; details: derived from other preclinical studies (data not shown)
[2] = type: in vivo, human; details: once-daily BI 425809 25 mg; midazolam exposure
CYP3A4/5 = details: human, human liver microsomes
CYP1A2 = target: T1, CYP1A2 (Homo sapiens, UniProt P05177); assay: Reversible CYP inhibition in human liver microsomes, phenacetin substrate
T1 sequence (P05177 1-516): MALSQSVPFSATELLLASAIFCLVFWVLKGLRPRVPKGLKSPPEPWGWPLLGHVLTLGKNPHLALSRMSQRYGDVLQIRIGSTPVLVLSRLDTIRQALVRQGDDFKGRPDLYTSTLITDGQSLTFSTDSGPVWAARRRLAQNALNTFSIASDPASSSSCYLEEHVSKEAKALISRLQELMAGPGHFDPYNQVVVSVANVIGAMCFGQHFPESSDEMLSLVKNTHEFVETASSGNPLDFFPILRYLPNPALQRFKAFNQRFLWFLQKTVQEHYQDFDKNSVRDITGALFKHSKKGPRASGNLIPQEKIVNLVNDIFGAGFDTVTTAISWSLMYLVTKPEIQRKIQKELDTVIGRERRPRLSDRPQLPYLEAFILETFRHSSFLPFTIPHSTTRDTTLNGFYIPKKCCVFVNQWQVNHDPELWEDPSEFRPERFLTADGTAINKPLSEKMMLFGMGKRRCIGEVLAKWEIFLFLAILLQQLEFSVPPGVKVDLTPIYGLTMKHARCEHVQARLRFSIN

CYP2B6 = target: T2, CYP2B6 (Homo sapiens, UniProt P20813); assay: Reversible CYP inhibition in human liver microsomes, bupropion substrate
T2 sequence (P20813 1-491): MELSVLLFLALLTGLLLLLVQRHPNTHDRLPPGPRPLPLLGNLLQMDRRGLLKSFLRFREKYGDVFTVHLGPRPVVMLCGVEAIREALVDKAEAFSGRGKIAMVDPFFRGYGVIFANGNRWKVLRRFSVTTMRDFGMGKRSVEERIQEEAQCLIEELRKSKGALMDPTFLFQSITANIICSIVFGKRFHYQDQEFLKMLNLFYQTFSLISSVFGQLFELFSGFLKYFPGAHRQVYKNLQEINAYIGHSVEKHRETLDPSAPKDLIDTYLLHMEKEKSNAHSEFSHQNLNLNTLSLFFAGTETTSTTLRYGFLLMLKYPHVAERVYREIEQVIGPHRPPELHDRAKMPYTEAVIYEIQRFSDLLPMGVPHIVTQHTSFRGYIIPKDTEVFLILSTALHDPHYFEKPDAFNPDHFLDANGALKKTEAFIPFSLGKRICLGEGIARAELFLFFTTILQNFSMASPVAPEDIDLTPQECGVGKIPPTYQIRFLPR

CYP2C8 = target: T3, CYP2C8 (Homo sapiens, UniProt P10632); assay: Reversible CYP inhibition in human liver microsomes, amodiaquine substrate
T3 sequence (P10632 1-490): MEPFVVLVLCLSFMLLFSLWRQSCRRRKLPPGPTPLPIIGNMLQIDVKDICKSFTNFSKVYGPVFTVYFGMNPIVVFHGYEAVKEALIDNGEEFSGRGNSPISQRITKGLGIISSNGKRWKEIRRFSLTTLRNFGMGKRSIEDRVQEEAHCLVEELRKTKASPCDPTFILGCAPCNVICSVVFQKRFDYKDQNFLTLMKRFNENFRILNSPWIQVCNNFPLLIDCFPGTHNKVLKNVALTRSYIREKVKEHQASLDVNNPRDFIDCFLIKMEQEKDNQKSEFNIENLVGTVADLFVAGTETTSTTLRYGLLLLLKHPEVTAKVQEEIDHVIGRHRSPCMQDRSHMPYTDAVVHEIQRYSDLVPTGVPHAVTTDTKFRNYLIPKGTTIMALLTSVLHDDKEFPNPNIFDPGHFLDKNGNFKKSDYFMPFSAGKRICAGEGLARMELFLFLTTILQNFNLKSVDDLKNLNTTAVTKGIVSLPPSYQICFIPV

CYP3A4 [3] = details: for Emax for induction of CYP3A4 activity: BI 425809 10 to 30 μM, 48 hours
CYP3A4 [4] = assay: in vitro; details: human, Emax for induction of CYP3A4 activity, % of positive control effect
CYP2C9 = CYP2C9 (Homo sapiens, UniProt P11712); assay: Reversible CYP inhibition in human liver microsomes, diclofenac substrate
[5] = cited from earlier work
human hepatocytes = assay: Cell viability of hepatocytes in the induction assay; type: cell-based; details: hepatocytes from any donor; BI 425809 up to 30 μM
[6] = Attainment of BI 425809 steady state; type: in vivo, human
P-gp = P-gp (Homo sapiens, UniProt P08183); type: in vitro ADME
How it was run: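 Bidirectional Caco-2 monolayer transport in HBSS with 15 mM HEPES, pH 7.4, after 30 min equilibration. [³H]digoxin (1 μM) went in the donor side, and test compound (1–100 μM) or zosuquidar (1 μM) on both sides. After 30 min preincubation, sampling ran to 90 min and was read by scintillation counting. Papp gave the B-to-A/A-to-B efflux ratio, and IC50 with slope factor came from nonlinear regression of efflux ratio against inhibitor concentration.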

CYP2C19 = CYP2C19 (Homo sapiens, UniProt P33261); assay: Reversible CYP inhibition in human liver microsomes, S-mephenytoin substrate
CYP2D6 = CYP2D6 (Homo sapiens, UniProt P10635); assay: Reversible CYP inhibition in human liver microsomes, dextromethorphan substrate
CYP3A4 mRNA = type: in vitro ADME, human; details: for Emax for induction of CYP3A4 mRNA levels: 10 to 30 μM BI 425809

Chain of P-gp (P08183 whole entry): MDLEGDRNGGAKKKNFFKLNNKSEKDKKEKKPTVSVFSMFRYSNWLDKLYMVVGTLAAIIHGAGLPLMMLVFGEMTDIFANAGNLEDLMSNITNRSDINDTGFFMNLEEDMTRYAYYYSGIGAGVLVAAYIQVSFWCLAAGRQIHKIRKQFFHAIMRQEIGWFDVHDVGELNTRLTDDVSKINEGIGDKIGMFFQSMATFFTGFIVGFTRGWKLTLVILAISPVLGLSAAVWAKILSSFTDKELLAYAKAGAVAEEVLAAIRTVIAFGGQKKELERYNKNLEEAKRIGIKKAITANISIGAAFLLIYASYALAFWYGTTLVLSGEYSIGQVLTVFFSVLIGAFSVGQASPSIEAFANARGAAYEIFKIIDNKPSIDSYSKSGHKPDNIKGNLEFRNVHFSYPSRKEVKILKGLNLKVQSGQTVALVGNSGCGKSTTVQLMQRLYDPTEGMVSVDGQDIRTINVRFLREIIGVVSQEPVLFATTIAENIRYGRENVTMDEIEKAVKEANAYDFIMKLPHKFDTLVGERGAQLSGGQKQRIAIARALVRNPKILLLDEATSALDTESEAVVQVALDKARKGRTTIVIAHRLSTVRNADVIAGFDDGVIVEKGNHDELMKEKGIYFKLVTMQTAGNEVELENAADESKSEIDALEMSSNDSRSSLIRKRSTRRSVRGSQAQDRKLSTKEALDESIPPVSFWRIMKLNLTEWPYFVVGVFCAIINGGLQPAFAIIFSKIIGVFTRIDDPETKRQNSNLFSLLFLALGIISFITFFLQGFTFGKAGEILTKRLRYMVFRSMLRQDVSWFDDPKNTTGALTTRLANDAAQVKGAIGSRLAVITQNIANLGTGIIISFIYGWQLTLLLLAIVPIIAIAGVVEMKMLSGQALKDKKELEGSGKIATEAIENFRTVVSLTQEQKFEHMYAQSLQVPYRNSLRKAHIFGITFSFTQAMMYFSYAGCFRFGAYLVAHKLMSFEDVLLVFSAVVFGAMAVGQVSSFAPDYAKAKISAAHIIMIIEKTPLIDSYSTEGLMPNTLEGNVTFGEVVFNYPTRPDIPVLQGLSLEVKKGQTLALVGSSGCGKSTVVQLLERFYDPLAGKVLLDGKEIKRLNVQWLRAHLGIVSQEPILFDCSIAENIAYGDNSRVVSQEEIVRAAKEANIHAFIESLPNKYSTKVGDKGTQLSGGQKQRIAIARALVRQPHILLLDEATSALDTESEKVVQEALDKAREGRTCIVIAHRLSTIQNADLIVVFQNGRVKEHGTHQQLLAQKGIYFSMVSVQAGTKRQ
Chain of CYP2D6 (P10635 whole entry): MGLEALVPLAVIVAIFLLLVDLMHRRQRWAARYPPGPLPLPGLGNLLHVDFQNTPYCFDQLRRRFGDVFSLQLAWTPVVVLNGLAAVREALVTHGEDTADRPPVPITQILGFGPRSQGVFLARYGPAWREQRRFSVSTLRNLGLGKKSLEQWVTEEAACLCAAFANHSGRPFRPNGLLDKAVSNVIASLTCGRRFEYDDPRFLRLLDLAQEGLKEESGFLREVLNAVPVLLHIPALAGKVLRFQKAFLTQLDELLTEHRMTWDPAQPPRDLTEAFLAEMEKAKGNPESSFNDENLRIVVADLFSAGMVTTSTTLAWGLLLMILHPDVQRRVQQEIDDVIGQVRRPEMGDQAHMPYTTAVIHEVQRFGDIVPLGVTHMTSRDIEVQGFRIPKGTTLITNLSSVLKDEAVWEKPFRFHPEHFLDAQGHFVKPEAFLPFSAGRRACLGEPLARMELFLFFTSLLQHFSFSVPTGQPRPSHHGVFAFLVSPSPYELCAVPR
Chain of CYP2C9 (P11712 whole entry): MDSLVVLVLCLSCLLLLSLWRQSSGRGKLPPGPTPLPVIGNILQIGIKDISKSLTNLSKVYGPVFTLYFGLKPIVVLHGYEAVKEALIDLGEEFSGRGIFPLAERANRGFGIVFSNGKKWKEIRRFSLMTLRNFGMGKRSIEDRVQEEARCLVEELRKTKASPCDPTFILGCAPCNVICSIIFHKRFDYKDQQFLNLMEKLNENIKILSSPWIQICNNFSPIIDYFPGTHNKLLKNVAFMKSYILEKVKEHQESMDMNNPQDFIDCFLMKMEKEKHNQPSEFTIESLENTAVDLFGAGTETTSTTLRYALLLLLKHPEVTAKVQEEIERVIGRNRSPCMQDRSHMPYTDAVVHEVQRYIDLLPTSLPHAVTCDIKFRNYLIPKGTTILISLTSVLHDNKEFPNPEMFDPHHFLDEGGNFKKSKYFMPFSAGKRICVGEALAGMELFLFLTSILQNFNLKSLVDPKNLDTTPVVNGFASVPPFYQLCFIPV
Chain of CYP2C19 (P33261 whole entry): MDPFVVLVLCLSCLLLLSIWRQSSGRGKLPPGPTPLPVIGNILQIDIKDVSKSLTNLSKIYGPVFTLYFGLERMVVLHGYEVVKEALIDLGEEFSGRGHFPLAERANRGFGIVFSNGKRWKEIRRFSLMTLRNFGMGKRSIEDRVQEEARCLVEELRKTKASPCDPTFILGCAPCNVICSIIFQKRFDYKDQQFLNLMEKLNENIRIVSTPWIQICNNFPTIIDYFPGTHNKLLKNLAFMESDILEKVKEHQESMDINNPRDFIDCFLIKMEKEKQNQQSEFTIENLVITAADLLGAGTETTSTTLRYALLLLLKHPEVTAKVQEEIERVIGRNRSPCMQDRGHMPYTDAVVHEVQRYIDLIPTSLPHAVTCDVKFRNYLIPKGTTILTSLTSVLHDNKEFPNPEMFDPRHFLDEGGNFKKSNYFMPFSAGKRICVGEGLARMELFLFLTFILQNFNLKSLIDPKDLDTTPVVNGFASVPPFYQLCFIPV

SMILES: C[C@@H](Oc1ccc(S(C)(=O)=O)cc1C(=O)N1C[C@@H]2C[C@]2(c2cc(C(F)(F)F)on2)C1)C(F)(F)F [BI 425809]
- tolerability (Safety and tolerability): well tolerated
- R3 (change in hepatic metabolic clearance of a sensitive CYP3A4 substrate) (CYP3A4 [1]; basic model, 2020 FDA guidance, unbound plasma fraction 0.196): 0.12
- Imax,u, maximum unbound plasma concentration (CYP3A4 [1]; input of the basic induction model): approximately 121 nM
- unbound plasma fraction (Unbound plasma fraction): 0.196
- CYP3A4 induction in vivo (in words) [2]: mild inducer of CYP3A4 in vivo
- pIC50 (CYP3A4/5): < 4.00
- pIC50 (CYP1A2): < 4.00
- pIC50 (CYP2B6): < 4.00
- pIC50 (CYP2C8): < 4.00
- Emax for induction of CYP3A4 activity (CYP3A4 [3]; hepatocytes donor 1): 10 fold
- Emax for induction of CYP3A4 activity (CYP3A4 [3]; hepatocytes donor 2): 3.4 fold
- Emax for induction of CYP3A4 activity (CYP3A4 [3]; hepatocytes donor 3): 6.6 fold
- induction of CYP3A4 activity (in words) (CYP3A4 [3]; human hepatocytes): Concentration-dependent induction
- Emax (CYP3A4 [4]): 37%
- pIC50 (CYP2C9): 4.26
- increase of cerebrospinal fluid glycine levels, average ([5]; doses of 10 mg and 25 mg, healthy volunteers): 50%
- tolerability ([5]; once-daily oral administration up to 75 mg, Phase I studies): generally well tolerated
- steady state reached after ([5]; previous study): 6 days
- cell viability relative to vehicle control (human hepatocytes): No decrease in cell viability
- steady state reached by ([6]; BI 425809 25 mg once daily, Cpre on days 8, 9, 10): ≤ 8 days
- adjusted gMean ratios of Cpre of the compared sampling time points ([6]; pairwise comparisons of days 8, 9, and 10 in period 2): ~100%
- pIC50 (P-gp): 4.85
- effect on P-gp-mediated transcellular transport of digoxin (in words) (P-gp; Caco-2 cell monolayer, zosuquidar 1 μM, BI 425809 1-100 μM): concentration-dependent inhibition
- I2/IC50 ratio (P-gp; I2 = dose[mol]/250 mL): approximately 13
- pIC50 (CYP2C19): < 4.00
- pIC50 (CYP2D6): < 4.00
- Emax for induction of CYP3A4 mRNA levels (CYP3A4 mRNA; hepatocytes donor 1): 14 fold
- Emax for induction of CYP3A4 mRNA levels (CYP3A4 mRNA; hepatocytes donor 2): 13 fold
- Emax for induction of CYP3A4 mRNA levels (CYP3A4 mRNA; hepatocytes donor 3): 37 fold
- induction of CYP3A4 mRNA levels (in words) (CYP3A4 mRNA; hepatocytes from donors 1, 2, and 3): concentration-dependent induction
- EC50 at 48 h (CYP3A4 mRNA; human, sandwich-cultured primary human hepatocytes): 1960 nM
- Emax for induction of CYP3A4 (CYP3A4 mRNA; mRNA levels of all three donors fitted to 3-parameter sigmoidal model): 18.7 fold
